Measured values taken from ChEMBL document CHEMBL1208665, “Discovery of new 1,3,5-triazine scaffolds with potent activity against Mycobacterium tuberculosis H37Rv” (Eur J Med Chem, 2010).
Values after ≈ are worked out from the molar mass of the structure shown.

System: Mycobacterium tuberculosis
Assay: Antimycobacterial activity against Mycobacterium tuberculosis H37Rv […] after 4 weeks
Assay type: functional
Details: not given
Procedure, shortened: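 Agar-slant dilution against H37Rv. Compounds from 1.0 mg/mL DMSO stock, two-fold serial dilutions, were incorporated into OADC-supplemented medium (2 mL/tube final) and solidified slanted. Inoculum spread on the surface, incubated 37 °C for 4 weeks. Drug-free tubes served as control. MIC is the lowest concentration giving complete growth inhibition relative to the inoculum used.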
Work on `COc1ccc(-c2cc(SC)nc(Nc3nc(N4CCCCC4)nc(N4CCCCC4)n3)n2)cc1OC` yielded an MIC greater than 12.5 mg/L.
With `CCN1CCN(c2nc(Nc3nc(SC)cc(-c4ccc(OC)c(OC)c4)n3)nc(N3CCN(CC)CC3)n2)CC1` the MIC was 12.5 mg/L (≈ 21.5 µM).
`COc1ccc(-c2cc(SC)nc(Nc3nc(NC(C)(C)C)nc(NC(C)(C)C)n3)n2)cc1OC` showed an MIC of 6.25 mg/L (≈ 12.5 µM).
In the case of `COc1cc(-c2cc(SC)nc(Nc3nc(NC(C)C)nc(NC(C)C)n3)n2)cc(OC)c1OC`, the MIC is reported as 3.12 mg/L (≈ 6.23 µM).
`CCN(CC)CCNc1nc(NCCN(CC)CC)nc(Nc2nc(SC)cc(-c3ccc(OC)c(OC)c3)n2)n1` showed an MIC of 6.25 mg/L (≈ 10.7 µM).
For `O=C(NNc1nc(Nc2ccccc2)nc(N2CCOCC2)n1)c1ccncc1`, the MIC was 1.56 mg/L (≈ 3.98 µM).
In the case of `O=C(NNc1nc(Nc2ccccc2)nc(N2CCCCC2)n1)c1ccncc1`, the MIC is reported as greater than 12.5 mg/L.
With `CCCCNc1nc(NNC(=O)c2ccncc2)nc(N2CCc3ccccc3C2)n1` the MIC was 3.12 mg/L (≈ 7.46 µM).
For `CCCCNc1nc(NNC(=O)c2ccncc2)nc(Nc2ccccc2)n1`, the MIC was 6.25 mg/L (≈ 16.5 µM).
`CCCCNc1nc(NNC(=O)c2ccncc2)nc(N2CCCCC2)n1` gave an MIC of 3.12 mg/L (≈ 8.42 µM).
Work on `CCN(CC)CCNc1cc(-c2cc(OC)c(OC)c(OC)c2)nc(N)n1` yielded an MIC greater than 12.5 mg/L.
`NN(C(=O)c1ccncc1)c1nc(Nc2ccccc2)nc(N(N)C(=O)c2ccncc2)n1` gave an MIC greater than 12.5 mg/L.
In the case of `COc1cc(-c2cc(N3CCCCC3)nc(N)n2)cc(OC)c1OC`, the MIC is reported as greater than 12.5 mg/L.
In the case of `COc1cc(-c2cc(SC)nc(Nc3nc(N4CCN(C)CC4)nc(N4CCN(C)CC4)n3)n2)cc(OC)c1OC`, the MIC is reported as 12.5 mg/L (≈ 21.5 µM).
In the case of `CN1CCN(c2nc(N3CCCc4ccccc43)nc(N3CCCc4ccccc43)n2)CC1`, the MIC is reported as greater than 12.5 mg/L.
Work on `COc1cc(-c2cc(N3CCOCC3)nc(N)n2)cc(OC)c1OC` yielded an MIC greater than 12.5 mg/L.
`CCN1CCN(c2nc(Nc3nc(SC)cc(-c4cc(OC)c(OC)c(OC)c4)n3)nc(N3CCN(CC)CC3)n2)CC1` showed an MIC of 12.5 mg/L (≈ 20.5 µM).
With `CCCNC1COCCN1c1cc(-c2cc(OC)c(OC)c(OC)c2)nc(N)n1` (configuration not stated) the MIC was greater than 12.5 mg/L.
`CC(C)Nc1nc(NNC(=O)c2ccncc2)nc(N2CCc3ccccc3C2)n1` gave an MIC of 3.12 mg/L (≈ 7.71 µM).
`CCN(CC)CCNc1nc(NCCN(CC)CC)nc(N2CCCCC2)n1` showed an MIC greater than 12.5 mg/L.
In the case of `NNC(=O)c1ccncc1` [ISONIAZID], the MIC is reported as 0.025 mg/L (≈ 0.182 µM).
Work on `CC(C)(C)Nc1nc(NNC(=O)c2ccncc2)nc(N2CCCCC2)n1` yielded an MIC of 6.25 mg/L (≈ 16.9 µM).
In the case of `CC(C)Nc1nc(NNC(=O)c2ccncc2)nc(Nc2ccccc2)n1`, the MIC is reported as 6.25 mg/L (≈ 17.2 µM).
`CC(C)Nc1nc(NNC(=O)c2ccncc2)nc(N2CCCCC2)n1` showed an MIC of 3.12 mg/L (≈ 8.75 µM).
With `CC(C)(C)Nc1nc(N2CCCc3ccccc32)nc(N2CCCc3ccccc32)n1` the MIC was greater than 12.5 mg/L.
With `CN(C)CCNc1nc(NCCN(C)C)nc(N2CCCc3ccccc32)n1` the MIC was greater than 12.5 mg/L.
With `CCCNc1nc(NCCC)nc(Nc2nc(SC)cc(-c3ccc(OC)c(OC)c3)n2)n1` the MIC was greater than 12.5 mg/L.
Molecule `CCCNC1COCCN1c1nc(Nc2nc(SC)cc(-c3cc(OC)c(OC)c(OC)c3)n2)nc(N2CCOCC2NCCC)n1` (configuration not stated) has an MIC of 12.5 mg/L (≈ 18.6 µM).
`CCN(CC)CCNc1nc(NCCN(CC)CC)nc(N2CCCc3ccccc32)n1` gave an MIC greater than 12.5 mg/L.
Molecule `CCNC1CN(c2nc(N3CCCCC3)nc(N3CCOC(NCC)C3)n2)CCO1` (configuration not stated) has an MIC greater than 12.5 mg/L.
Molecule `COc1ccc(-c2cc(SC)nc(Nc3nc(N4CCN(C)CC4)nc(N4CCN(C)CC4)n3)n2)cc1OC` has an MIC greater than 12.5 mg/L.
With `CN1CCN(c2nc(N3CCc4ccccc4C3)nc(N3CCc4ccccc4C3)n2)CC1` the MIC was 6.25 mg/L (≈ 14.2 µM).
Work on `COc1ccc(-c2cc(SC)nc(Nc3nc(NCCN(C)C)nc(NCCN(C)C)n3)n2)cc1OC` yielded an MIC of 6.25 mg/L (≈ 11.8 µM).
`CCCNC1COCCN1c1nc(N2CCc3ccccc3C2)nc(N2CCc3ccccc3C2)n1` (configuration not stated) showed an MIC greater than 12.5 mg/L.
For `CC(C)(C)Nc1nc(NC(C)(C)C)nc(N2CCCc3ccccc32)n1`, the MIC was greater than 12.5 mg/L.
`CC(C)(C)Nc1nc(NNC(=O)c2ccncc2)nc(Nc2ccccc2)n1` showed an MIC greater than 12.5 mg/L.
Molecule `O=C(NNc1nc(N2CCCCC2)nc(N2CCCCC2)n1)c1ccncc1` has an MIC of 6.25 mg/L (≈ 16.3 µM).
In the case of `CCN(CC)CCNc1nc(N)nc(Nc2nc(SC)cc(-c3cc(OC)c(OC)c(OC)c3)n2)n1`, the MIC is reported as greater than 12.5 mg/L.

System: Vero
Assay: Cytotoxicity against Vero cells after 24 hrs by MTS assay
Assay type: cell-based
Details: chlorocebus sabaeus, vero, 24 h
Procedure, shortened: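 VERO cells were seeded at 20,000/well in MEM + 10% FBS with antibiotics and left to adhere overnight at 37 °C, 5% CO₂. Compound dilutions were added in MEM + 10% FBS for 24 h, with DMSO as negative control and a known toxic compound as positive control. Read-out was MTS, 2 h, A490, with DMSO wells taken as 100% survival.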
In the case of `COc1cc(-c2cc(SC)nc(Nc3nc(NC(C)C)nc(NC(C)C)n3)n2)cc(OC)c1OC`, the Activity is reported as “Toxic”.
With `O=C(NNc1nc(Nc2ccccc2)nc(N2CCOCC2)n1)c1ccncc1` the Activity was “Non-toxic”.
For `CCCCNc1nc(NNC(=O)c2ccncc2)nc(N2CCc3ccccc3C2)n1`, the Activity was “Non-toxic”.
In the case of `CCCCNc1nc(NNC(=O)c2ccncc2)nc(N2CCCCC2)n1`, the Activity is reported as “Non-toxic”.
In the case of `CC(C)Nc1nc(NNC(=O)c2ccncc2)nc(N2CCc3ccccc3C2)n1`, the Activity is reported as “Non-toxic”.
In the case of `NNC(=O)c1ccncc1` [ISONIAZID], the Activity is reported as “Non-toxic”.
With `CC(C)Nc1nc(NNC(=O)c2ccncc2)nc(N2CCCCC2)n1` the Activity was “Non-toxic”.

System: not listed separately
Assay: Cytotoxicity against mouse BMDM after 48 hrs by MTS assay
Assay type: cell-based
Details: bmdm, 48 h
Procedure, shortened: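 Mouse femur bone marrow was flushed with DMEM + 10% FBS, 15% L-929 conditioned supernatant and non-essential amino acids. Cells were plated at 10⁵/well, medium was changed every 3rd day, and cells were used at day 5. Compounds were added in antibiotic-free FBS-DMEM for 48 h at 37 °C, 5% CO₂. Read-out was MTS, 2 h, A490, with DMSO wells taken as 100% survival.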
In the case of `COc1cc(-c2cc(SC)nc(Nc3nc(NC(C)C)nc(NC(C)C)n3)n2)cc(OC)c1OC`, the Activity is reported as “Toxic”.
For `O=C(NNc1nc(Nc2ccccc2)nc(N2CCOCC2)n1)c1ccncc1`, the Activity was “Non-toxic”.
With `CCCCNc1nc(NNC(=O)c2ccncc2)nc(N2CCc3ccccc3C2)n1` the Activity was “Non-toxic”.
For `CCCCNc1nc(NNC(=O)c2ccncc2)nc(N2CCCCC2)n1`, the Activity was “Non-toxic”.
With `CC(C)Nc1nc(NNC(=O)c2ccncc2)nc(N2CCc3ccccc3C2)n1` the Activity was “Non-toxic”.
With `NNC(=O)c1ccncc1` [ISONIAZID] the Activity was “Non-toxic”.
In the case of `CC(C)Nc1nc(NNC(=O)c2ccncc2)nc(N2CCCCC2)n1`, the Activity is reported as “Non-toxic”.
